Assay: Toxicity liver stage against HepG2, at 10uM
Assay type: cell-based
Parameters: test concentration 10 uM, cell line HepG2-A16-CD81EGFP
Settings: human, HepG2-A16-CD81EGFP cells; read-out: INHIBITION
Method in brief: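 Uninfected HepG2-A16-CD81EGFP cells, 3 × 10^3 per well, 1536-well, plated on prespotted compound at 10 μM final, parasite-free screening media added to match infected plates; puromycin 10 μM positive, DMSO 0.5% negative; run in parallel with 48 h PbLuc assay at 37 °C, 5% CO2; viability by CellTiter-Glo luminescence, normalized to controls.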

| SMILES | cytotoxicity at 10 µM |
| --- | --- |
| Cc1noc([C@@H]2C[C@H](NC(=O)C3CCCCC3)CN2C)n1 | -4.89% |
| Cc1nc(-c2ccoc2)n(CC(=O)N(C)CC(C)C)c1C | -4.5% |
| COc1nn(C)cc1C(=O)N1CCC(C)CC1 | 5.97% |
| CC(=O)c1cccc(NC(=O)Cn2cnc(-c3cccs3)cc2=O)c1 | -4.44% |
| O=C(NC1CCN(c2ccc(-c3ccccc3F)nn2)C1)c1cc[nH]n1 (configuration not stated) | 3.17% |
| Cc1cc(CNC(=O)c2cnoc2C)c(C)o1 | -6.32% |
| O=C(c1cnccn1)N1CCC2(CC1)C(=O)NCC2c1ccccc1 (configuration not stated) | -3.68% |
| CN(C)CCN1Cc2ncn(C)c2C(COCC(=O)N(C)C)C1 (configuration not stated) | 7.83% |
| CS(=O)(=O)NC[C@]12COC[C@H]1CN(C(=O)c1ccncn1)C2 | 9.2% |
| Cc1cc(-n2nnc(C(=O)O)c2-c2ccncc2)ccc1F | 6.31% |
| COC(=O)CC(c1ccc(OC)c(OC)c1OC)c1c(O)n[nH]c1C (configuration not stated) | 4.02% |
| CS(=O)(=O)Nc1ccn(Cc2ccc(Br)cc2)n1 | 10.9% |
| O=C(CCn1ncc2c(Cl)cccc21)NCCCO | 7.63% |
| CCn1nc(C)c2nnn(CC(=O)Nc3ccccc3)c(=O)c21 | 9.02% |
| Cc1cc(Nc2nc(C)cc(C)n2)cc(C2CCCN2)n1 (configuration not stated) | 0.407% |
| COc1cccc([C@@H]2N[C@H](c3nccs3)Cc3ccsc32)c1OC | 5.24% |
| Cc1c(C2=NS(=O)(=O)N(C)C(C(=O)Nc3ccc(Br)cc3)=C2)cnn1C | 11.7% |
| CCc1cc(C(=O)N2CCC(c3cc4ncccc4cn3)CC2)no1 | -14.4% |
| Cc1ccc(-c2nc(CCNCc3ccncc3)co2)cc1 | -4.96% |
| CN(Cc1ccccc1)C(=O)c1cc2c(c(S(N)(=O)=O)c1)CCC2 | -41.5% |
| Cc1cc(C)n(CC(C)CNC(=O)N(C)Cc2ccco2)n1 (configuration not stated) | 4.47% |
| CC(C)c1cc(N2CCC(NS(C)(=O)=O)C2)nc(C(C)C)n1 (configuration not stated) | 4.34% |
| CC(=O)NCC(=O)Nc1cc(C)n(-c2ccc(Cl)cc2Cl)n1 | -140% |

| SMILES | cytotoxicity at 10 µM |
| --- | --- |
| Cc1ccc(CN(C)C(=O)CCn2c(=O)n(C)c3ccccc32)o1 | 4% |
| COc1ccc(C(C)NCCC(N)=O)cc1F (configuration not stated) | -7.77% |
| O=C(NCc1nnc2n1CCC2)c1ccc(Br)s1 | 2.74% |
| COCCCNc1cc(C(=O)N2CCOCC2)ccc1C | 7.1% |
| COCCOc1ccc(CNC2CCc3ncnn3C2)cc1OC (configuration not stated) | -7.2% |
| CNS(=O)(=O)c1ccc(CNC(=O)C2CN(C)CCO2)cc1 (configuration not stated) | -14.1% |
| CCCN1CCC(NC(=O)c2ccnc(SCC)c2)CC1 | -4.14% |
| O=C(NCCc1nnc2n1CCC2)N(Cc1ccco1)C1CCCC1 | 5.04% |
| Cc1ccc(C(=O)N2CCOC(c3nc(C(C)(C)C)n[nH]3)C2)c(=O)[nH]1 (configuration not stated) | 1.31% |
| CCS(=O)(=O)CCCOc1nc(-c2ccccc2Cl)no1 | -6.14% |
| O=C(NS(=O)(=O)c1ccc(Cl)cc1F)c1cccc2c1OCCO2 | -5.33% |
| CCCNC(=O)CCNC(=O)c1sc2ccc(F)cc2c1C | 3.33% |
| CCC(CC)C(=O)NCc1cn2cc(Br)ccc2n1 | 5.17% |
| c1cnnc(N2CCCC2CNCc2nnc(C3CC3)o2)c1 (configuration not stated) | 1.41% |
| CC(C)(C)OC(=O)N1CCC[C@H](NCc2cc[nH]c2)C1 | 1.05% |
| CC1(C)CN(C(=O)Nc2ccc(Cn3cccn3)cc2)CCO1 | 45.1% |
| Cc1cc(NC(=O)Nc2ccc3c(ccn3CCN(C)C)c2)n(C)n1 | 3.38% |
| CCOc1cc(NC(=O)N(C)Cc2ncnn2C)ccc1C | 13.4% |
| COC(=O)c1ccc(NC(=O)CCc2ccncc2)c(C)c1 | 7.83% |
| COC(=O)CCC(=O)NC1CCCc2cc(OC(F)F)ccc21 (configuration not stated) | -4.52% |
| CCC1CCCCCN1C(=O)c1cc(C#N)c(SC)[nH]c1=O (configuration not stated) | 12% |
| CC(SCC(=O)N(C)CC(=O)NC1CC1)c1cc(F)ccc1F (configuration not stated) | 8.13% |
| Cc1nc(CN(CCS(C)(=O)=O)C(C)C)no1 | 0.329% |

| SMILES | cytotoxicity at 10 µM |
| --- | --- |
| CN(C)c1cccc(C2CCCN2CCCN2CCOC2=O)c1 (configuration not stated) | -10.2% |
| CN(CCNC(=O)Nc1cnn(C)c1)Cc1ccc(F)cc1 | 7.72% |
| CCN1CCNC(=O)C12CCN(C(=O)Cc1ccccn1)CC2 | 4.71% |
| CN(C)Cc1nc(-n2cnc(C(=O)NCC3CC3)c2)n2ccccc12 | 1.55% |
| O=C(c1ccc[nH]1)N1CCCn2cnc(COCC3CC3)c2C1 | -73.6% |
| Cc1nc(COC[C@H]2CCC[C@]23CN(C2CCOC2)CCO3)cs1 (some centres not stated) | -79.5% |
| CN(Cc1ccccn1)c1nccc(N2CCN[C@H]3CS(=O)(=O)C[C@H]32)n1 | 10.5% |
| CC(C)c1cc(NCC2(N(C)C)CCCC2)ncn1 | 4.22% |
| COc1ccc(Oc2cccnc2)cc1CN1CCCC1 | 2.67% |
| CCC[C@H]1CN(Cc2ccccc2C#N)C[C@@H]1NS(C)(=O)=O | -11% |
| COCCCN(Cc1cnc(C2CCCCC2)nc1)C1CCN(C)CC1 | -4.43% |
| Cc1nc(N2C[C@@H](CN3CCCN(C)CC3)[C@@H](CO)C2)c2ccsc2n1 | -6.56% |
| NC(=O)Cn1ccnc1C1CCCN(Cc2nc3ccccc3s2)C1 (configuration not stated) | -17% |
| c1ccc2c(c1)CC(N1CCCC(NCc3ccc4nonc4c3)C1)C2 (configuration not stated) | 5.6% |
| COCCc1noc(-c2cn(Cc3ccccc3C)nn2)n1 | 3.15% |
| O=S1(=O)CCC(n2nc(Cc3cccs3)nc2-c2cnccn2)C1 (configuration not stated) | -6.33% |
| COc1nc2c(cc1C(=O)NCCCc1nnc(N)s1)CCC2 | 4.37% |
| Fc1ccccc1Cc1noc(CN2CCC(C3CCCCC3)C2)n1 (configuration not stated) | 0.372% |
| CC(C)Oc1cc(N2CCN(Cc3ccsc3)C(CCO)C2)nc(N)n1 (configuration not stated) | -6.35% |
| Cc1nc(CN(C)c2nccc(C(F)(F)F)n2)cs1 | 1.15% |
| COc1ccc(OC)c(C2CCN(C(=O)C3CCOCC3)C2)c1 (configuration not stated) | 5.6% |
| Cc1ccccc1SCC(=O)Nn1cnnc1 | -43.1% |
| Cn1ccnc1SCCNc1ccnc(C(F)(F)F)n1 | -50.4% |

| SMILES | cytotoxicity at 10 µM |
| --- | --- |
| Cc1nccnc1N1CCC(Cc2ccccc2Cl)(C(=O)O)CC1 | 12.6% |
| c1ccc(CN(Cc2cccc3cnccc23)CC2CCCO2)nc1 (configuration not stated) | -5.68% |
| COCC1CCN(c2nc(C(C)(C)C)nc3c2cnn3C)C1 (configuration not stated) | -8.44% |
| Cc1cc(N2CCC(n3cc(CN4CCNCC4)nn3)CC2)ccn1 | -1.83% |
| COc1cc(F)ccc1-c1cc(N)ccn1 | -9.5% |
| COc1cccc(OC2CN(C(=O)c3ccnc(OC)c3)C2)c1 | -6.52% |
| CC(C)n1ccnc1CN1CCOC(CC2CCCCC2)C1 (configuration not stated) | -138% |
| O=c1cc(N2CCNCC2)cnn1CCCn1cccn1 | -48% |
| Cn1cc(-c2c(C#N)c(N)nc3c2CCc2[nH]ccc2-3)cc1C#N | -1.68% |
| CCn1cc(CN2CCC(CCC(=O)Nc3ccccc3Cl)CC2)cn1 | -0.99% |
| CCc1nc(N)nc(N2CCCC3(CCOCC3)C2)c1C | -123% |
| C1CCC(c2nnc3sc(C4CCCO4)nn23)C1 (configuration not stated) | 8.61% |
| CC(c1cccc(-c2cn(Cc3ccoc3)nn2)c1)N(C)C (configuration not stated) | 1.35% |
| CCc1cccc(OCCN(C)C(=O)c2ccccc2NCC(=O)O)c1 | -2.69% |
| CCOCCn1c(=O)[nH]c2cc(C(=O)N(C)CCc3cn[nH]c3)ccc21 | -21.7% |
| CC(=O)c1cc(CC(=O)NCc2ccc(CN(C)C)cc2)cs1 | -11.3% |
| Cc1cccnc1C(=O)N1CCCC(c2[nH]ncc2S(C)(=O)=O)C1 (configuration not stated) | 7.58% |
| O=C(NCc1ccccc1Cn1cncn1)C1CC1 | -11.3% |
| CCOc1ccccc1N1CCN(C(=O)NCc2cc[nH]n2)CC1 | 5.48% |
| CC(C(=O)NCc1ccnc(N(C)C)c1)n1cccn1 (configuration not stated) | -13.8% |
| CCc1ncc(C(=O)N2CCCC2Cn2cccn2)s1 (configuration not stated) | -9.67% |
| CC(C)c1ncncc1C(=O)N1CCN(Cc2cscn2)CC1 | -5.75% |
| c1cnnc(N2CCCC2CNCc2cc[nH]n2)c1 (configuration not stated) | -0.807% |

| SMILES | cytotoxicity at 10 µM |
| --- | --- |
| Cc1nc(-c2ccsc2)ccc1C(=O)NCCC(=O)N1CCCC1 | -9.57% |
| Cc1nn(C)c(C)c1C1CCCN1CCCc1nc2ccccc2o1 (configuration not stated) | -4.3% |
| Cc1ccc(F)cc1S(=O)(=O)NCc1cccnc1N(C)C | 0.716% |
| O=C(NCCn1nc2ccccn2c1=O)c1cccc2[nH]ncc12 | -0.472% |
| CNCc1ccc([C@@H]2CN(C)C[C@H]2C(N)=O)cc1 | 7.67% |
| CNC(=O)C(C)(C)N1CCC[C@H]1C(=O)NCCN(C)C | 2.2% |
| c1ccc(CC2CCN(Cc3ccnc(-c4cccnc4)n3)CC2)cc1 | 6.36% |
| Cc1noc(C)c1CN1CCCC2(CCN(CC3CCCC3)C2)C1 (configuration not stated) | -4.1% |
| CC(C)N1CCC2(CC1)C(=O)N(CCN(C)C)c1ccccc12 | -121% |
| COc1ccc(CN2C[C@H]3CN(c4ccsc4)C(=O)[C@H]3C2)cc1 | 22.8% |
| CNCC(=O)N1CCCC(c2nccnc2Oc2cccc(F)c2)C1 (configuration not stated) | 6.87% |
| c1cn2c(n1)CN(Cc1ccsc1)CC(Cn1cncn1)C2 (configuration not stated) | -74.8% |
| COc1ncccc1CN1C[C@H]2CCN(C(C)C)C[C@H]2C1 | 2% |
| O=C(NC1CC2(CCN(CCO)CC2)c2ccccc21)c1ccno1 (configuration not stated) | -12.2% |
| Cn1ccnc1C(=O)N[C@@H]1CN(Cc2ccc(F)cc2)[C@@H]2CCCO[C@@H]21 | -111% |
| c1ccc(CN2CCOCC3(CCN(C4CCOCC4)C3)C2)cc1 (configuration not stated) | 3.01% |
| CCS(=O)(=O)N1CC[C@@H]2[C@H](CC1)N(Cc1cccc(C)n1)CCS2(=O)=O | -3.98% |
| CCCn1ncc(-c2ccnc(N[C@@H]3C[C@H]4CC[C@@H]3C4)n2)c1C | 0.541% |
| CCCS(=O)(=O)N1C[C@@H]2C[C@H](C(=O)N(C)C)[C@H](C1)O2 | -74% |
| CN1CCN(C=C2N=C(c3cc(-c4ccccc4F)n[nH]3)ON2)CC1 | -4.92% |

— ChEMBL document CHEMBL4513216, “Probing the Open Global Health Chemical Diversity Library for Multistage-Active Starting Points for Next-Generation Antimalarials” (ACS Infect Dis, 2020)
